Test results: ChEMBL document CHEMBL1131375, “2-amino-4H-3,1-benzoxazin-4-ones as inhibitors of C1r serine protease” (J Med Chem, 1998)

Assays:
[1] = biological target: T1, Complement C1r subcomponent (Homo sapiens, UniProt P00736)
T1 sequence (P00736 whole entry): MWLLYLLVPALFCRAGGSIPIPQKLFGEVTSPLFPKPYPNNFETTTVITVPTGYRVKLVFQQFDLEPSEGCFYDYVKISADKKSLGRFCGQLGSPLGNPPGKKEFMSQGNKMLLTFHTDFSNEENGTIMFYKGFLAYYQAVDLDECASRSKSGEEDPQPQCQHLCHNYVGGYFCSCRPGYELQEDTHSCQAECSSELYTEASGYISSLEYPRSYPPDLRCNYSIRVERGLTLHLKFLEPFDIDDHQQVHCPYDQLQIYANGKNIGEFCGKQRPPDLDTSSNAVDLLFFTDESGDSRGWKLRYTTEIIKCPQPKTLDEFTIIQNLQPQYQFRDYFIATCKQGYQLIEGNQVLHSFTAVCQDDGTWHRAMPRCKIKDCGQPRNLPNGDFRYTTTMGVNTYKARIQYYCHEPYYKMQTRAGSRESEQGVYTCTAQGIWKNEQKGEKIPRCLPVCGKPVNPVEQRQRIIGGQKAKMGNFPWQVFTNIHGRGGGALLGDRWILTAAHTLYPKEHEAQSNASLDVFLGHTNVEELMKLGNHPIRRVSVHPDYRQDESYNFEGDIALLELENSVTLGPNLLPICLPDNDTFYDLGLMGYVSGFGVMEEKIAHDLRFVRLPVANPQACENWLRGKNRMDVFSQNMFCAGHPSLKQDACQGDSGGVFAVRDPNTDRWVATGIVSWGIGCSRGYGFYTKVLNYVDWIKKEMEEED

[2] = biological target: T1, Complement C1r subcomponent; test: 50% inhibition of human C1r serine protease after 60 mins using Cbz-Gly-Arg-S-Bzl as substrate
How it was run: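 Compound (DMSO) preincubated 60 min at room temperature in 150 mM Tris pH 7.5, then substrate (1.5 mM stock Cbz-Gly-Arg-S-Bzl in DMSO/H2O 3:7), DTNB (0.75 mM stock) and purified human C1r (20 μg/mL stock, 10 mM Tris pH 7.4) added. Read kinetically at 405 nm after 30 s; no-enzyme background wells; triplicates per concentration; IC50 reported.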

Serine protease 1 [3] = biological target: T2, Serine protease 1 (Bos taurus, UniProt P00760); test: Concentration of compound required to inhibit 50% trypsin derived from bovine pancreas
T2 sequence (P00760 whole entry): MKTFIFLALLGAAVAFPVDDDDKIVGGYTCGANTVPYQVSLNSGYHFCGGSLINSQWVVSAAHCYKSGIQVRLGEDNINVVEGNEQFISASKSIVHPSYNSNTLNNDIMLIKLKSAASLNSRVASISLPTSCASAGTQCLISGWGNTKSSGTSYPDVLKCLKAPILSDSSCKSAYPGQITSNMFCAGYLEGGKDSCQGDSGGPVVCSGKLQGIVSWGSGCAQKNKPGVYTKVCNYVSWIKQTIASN
How it was run: (§1)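 Bovine pancreatic trypsin (1.25 μg) with casein 0.5 mg/mL, 20 mM dithiothreitol, 50 mM Tris-HCl pH 7.4, at various inhibitor concentrations; 60 min, 25 °C caseinolysis, colorimetric development, absorbance 595 nm. IC50 from percent inhibition versus log [inhibitor]; mean of two to four determinations, ranges within 20%.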

[4] = The compound was examined in a functional assay using erythrocyte hemolysis as a functional end point of complement inhibition.; parameters: species or system Ovis aries; concentration or dose not given beside the values
How it was run: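 Compound added to standardized antibody-sensitized sheep erythrocyte suspension (commercial complement kit), incubated 60 min at 25 °C, centrifuged; supernatant absorbance read at 405 nm. Expressed as percent of control at 200 μM.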

Serine protease 1 [5] = biological target: T2, Serine protease 1; test: The compound was evaluated to inhibit trypsin and is expressed in IC50 (The concentration required to inhibit 50% of the enzyme).
How it was run: as §1

IC50 [1] | IC50 [2] | Structure (SMILES) | other results
– | 8 µM | O=c1oc(Nc2ccccc2Cl)nc2ccccc12 | –
– | 0.9 µM | Cc1ccc2c(=O)oc(Nc3ccccc3Cl)nc2c1 | –
– | 1.5 µM | Cc1ccc2c(=O)oc(Nc3ccccc3I)nc2c1 | IC50 (Serine protease 1 [3]): > 100 µM; Hemolysis (% of control) [4]: 114%
0.9 µM | 0.9 µM | O=c1oc(Nc2c(Cl)cccc2Cl)nc2ccccc12 | –
– | > 62.5 µM | O=c1oc(Nc2ccccc2OC(F)(F)F)nc2ccccc12 | –
> 62.5 µM | – | CN(C)c1ccc2c(=O)oc(Nc3ccccc3I)nc2c1 | –
> 62.5 µM | – | Cc1ccc2nc(Nc3ccccc3I)oc(=O)c2c1 | –
> 62.5 µM | – | CC(C)c1ccc2c(=O)oc(Nc3ccccc3I)nc2c1 | –
– | 38 µM | Cc1ccccc1Nc1nc2ccccc2c(=O)o1 | –
> 62.5 µM | – | CNc1nc2ccccc2c(=O)o1 | –
> 62.6 µM | – | O=c1oc(NCc2ccccc2I)nc2ccccc12 | –
> 62.5 µM | – | Cc1cccc(C)c1Nc1nc2ccccc2c(=O)o1 | –
– | 15.2 µM | O=c1oc(Nc2ccccc2Br)nc2ccccc12 | IC50 (Serine protease 1 [3]): > 100 µM
2 µM | 2 µM | O=c1oc(Nc2cc(Cl)ccc2Cl)nc2ccccc12 | IC50 (Serine protease 1 [3]): > 100 µM; Hemolysis (% of control) [4]: 131%
> 62.5 µM | – | CSc1ccccc1Nc1nc2ccccc2c(=O)o1 | –
> 62.5 µM | – | Cc1cccc2nc(Nc3ccccc3I)oc(=O)c12 | –
– | 14.7 µM | O=c1oc(Nc2ccccc2I)nc2ccccc12 | –
– | > 62.5 µM | O=c1oc(Nc2ccccc2I)nc2cccc(Cl)c12 | –

Further lines, the molecule ahead of its results:

Structure (SMILES) | IC50 [1] | IC50 [2] | other results
O=c1oc(NCCc2ccccc2I)nc2ccccc12 | > 62.5 µM | – | –
O=c1oc(Nc2ccccc2I)nc2cc([N+](=O)[O-])ccc12 | 0.8 µM | 7.8 µM | IC50 (Serine protease 1 [3]): > 100 µM; Hemolysis (% of control) [4]: 126%
COc1cc2nc(Nc3ccccc3I)oc(=O)c2cc1OC | 47 µM | 47 µM | –
O=c1oc(Nc2ccccc2I)nc2ccc(Cl)cc12 | – | > 62.5 µM | –
COc1ccc2c(=O)oc(Nc3ccccc3I)nc2c1 | > 62.5 µM | – | –
O=c1oc(Nc2ccccc2I)nc2cc(C(F)(F)F)ccc12 | – | 4 µM | IC50 (Serine protease 1 [3]): > 100 µM; Hemolysis (% of control) [4]: 146%
O=c1oc(-c2ccccc2I)nc2ccccc12 | – | – | IC50 (Serine protease 1 [3]): 15.3 µM; Hemolysis (% of control) [4]: 61%
O=c1oc(Nc2ccccc2I)nc2cc(C3CCCCC3)ccc12 | > 62.5 µM | – | –
O=c1oc(Nc2ccccc2I)nc2cc(Cl)ccc12 | – | 0.9 µM | –
O=c1oc(Nc2ccccc2I)nc2cc(F)ccc12 | 1.7 µM | 2.8 µM | IC50 (Serine protease 1 [3]): > 100 µM
O=c1oc(Nc2c(Cl)cccc2Cl)nc2cc(C(F)(F)F)ccc12 | 1.5 µM | 4.2 µM | IC50 (Serine protease 1 [3]): 87.1 µM; Hemolysis (% of control) [4]: 120%
O=c1oc(Nc2ccccc2Cl)nc2cc([N+](=O)[O-])ccc12 | – | > 62.5 µM | –
O=c1oc(Nc2ccccc2I)nc2cc(Cl)c(Cl)cc12 | – | > 62.5 µM | –
O=c1oc(Nc2c(Cl)cccc2Cl)nc2cc(Cl)ccc12 | – | 0.9 µM | –
O=c1oc(Nc2ccccc2I)nc2cc(F)c(F)cc12 | – | > 62.5 µM | –
Cc1cccc2nc(NC(C)C)oc(=O)c12 | > 62.5 µM | – | –
COc1ccc2nc(Nc3ccccc3I)oc(=O)c2c1 | – | > 62.5 µM | –
CN(c1nc2ccccc2c(=O)o1)c1ccccc1I | – | 16.6 µM | IC50 (Serine protease 1 [3]): 4.5 µM; Hemolysis (% of control) [4]: 72%
O=c1oc(Nc2ccccc2I)nc2cc3ccccc3cc12 | 0.2 µM | 16.6 µM | –
Nc1nc2ccccc2c(=O)o1 | > 62.5 µM | – | –
O=c1oc(Nc2ccccc2Cl)nc2cc(Cl)c(Cl)cc12 | – | > 62.5 µM | –
O=c1oc(Nc2ccccc2I)nc2cc(Cl)cc(Cl)c12 | > 62.5 µM | – | –
O=c1oc(Nc2ccccc2Cl)nc2cc(Cl)ccc12 | 0.8 µM | 0.8 µM | IC50 (Serine protease 1 [3]): > 100 µM; Hemolysis (% of control) [4]: 138%
CCN(c1nc2ccccc2c(=O)o1)c1ccccc1I | > 62.5 µM | – | –
N=C(N)c1ccc2cc(OC(=O)c3ccc(N=C(N)N)cc3)ccc2c1 [NAFAMOSTAT] | – | – | IC50 (Serine protease 1 [5]): 0.017 µM
